These results are taken from ChEMBL document CHEMBL1129431, “Derivatives of (R)- and (S)-5-fluoro-8-hydroxy-2-(dipropylamino)tetralin: synthesis and interactions with 5-HT1A receptors” (J Med Chem, 1996).

Assay [1] has as its target T1, 5-hydroxytryptamine receptor 1A (Rattus norvegicus) (UniProt P19327).
T1 sequence (whole entry): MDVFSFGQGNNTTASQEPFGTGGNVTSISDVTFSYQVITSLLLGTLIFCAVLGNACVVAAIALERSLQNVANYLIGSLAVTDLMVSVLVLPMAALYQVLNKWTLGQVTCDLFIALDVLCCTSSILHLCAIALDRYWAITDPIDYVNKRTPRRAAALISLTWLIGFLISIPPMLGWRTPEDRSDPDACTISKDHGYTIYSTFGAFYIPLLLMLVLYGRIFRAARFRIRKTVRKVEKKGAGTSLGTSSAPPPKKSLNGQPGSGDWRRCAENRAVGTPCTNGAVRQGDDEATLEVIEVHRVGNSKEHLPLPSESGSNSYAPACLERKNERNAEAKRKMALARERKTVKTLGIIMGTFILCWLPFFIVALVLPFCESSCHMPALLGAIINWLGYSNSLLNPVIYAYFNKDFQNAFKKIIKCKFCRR
Kind of assay: Effect against 5-hydroxytryptamine 1A receptor mediated inhibition of VIP-stimulated cAMP production at 0.1 uM dose. It is filed as functional. The following applies: values are per cent of control. Summed up:
(§1)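 GH4ZD10 cells expressing rat 5-HT1A receptors were detached with EBSS plus 1 mM EDTA and resuspended to ~1×10^7 cells/mL in Ham's F10 with 0.01% ascorbic acid and 0.1 mM IBMX. After 1 h preincubation at 37 °C they were diluted to 0.8-1.5×10^6 cells/mL, then incubated 20 min at 37 °C with VIP (39 nM final) plus compound, alone or with 5-HT, in duplicate. The reaction was stopped by boiling. cAMP was measured in triplicate by protein-binding assay and expressed as % of the VIP-stimulated response.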

The target of assay [2] is T1, 5-hydroxytryptamine receptor 1A (Rattus norvegicus). Kind of assay: Effect on 5-hydroxytryptamine 1A receptor mediated inhibition of VIP-stimulated cAMP production at dose of 0.1 uM + 1 uM 5-HT. In kind it is functional. To be noted: values are per cent of control. Summed up: as §1
(In general: Cyclic AMP is a second messenger, typically raised through Gs and lowered through Gi signalling.)

Assay [3] shares this target. Kind of assay: Effect on 5-hydroxytryptamine 1A receptor mediated inhibition of VIP-stimulated cAMP production at dose of 1 uM. It is filed as functional. The following applies: values are per cent of control. The gist of the method:
as §1

Assay [4] has the same target. The assay can be described thus: Effect on 5-hydroxytryptamine 1A receptor mediated inhibition of VIP-stimulated cAMP production at dose of 10 uM. In kind it is functional. The following applies: values are per cent of control. The gist of the method: as §1
The target in assay [5] is T2, 5-hydroxytryptamine receptor 1A (Rattus norvegicus, UniProt P19327).
T2 sequence (P19327 whole entry): T1 sequence (whole entry)
The assay can be described thus: Binding affinity against rat hippocampal 5-hydroxytryptamine 1A (5-HT1A) receptor determined using [3H]8-OH-DPAT as radioligand. In kind it is tissue-based, Hippocampus.

Assay [6] addresses T1, 5-hydroxytryptamine receptor 1A (Rattus norvegicus). Kind of assay: Effect on 5-hydroxytryptamine 1A receptor mediated inhibition of VIP-stimulated cAMP production at dose of 30 uM. It is filed as functional. The following applies: values are per cent of control. Summed up:
as §1

For assay [7] the target is unchanged. The assay can be described thus: Effect on 5-hydroxytryptamine 1A receptor mediated inhibition of VIP-stimulated cAMP production at dose of 1 uM+ 10 uM 5-HT. In kind it is functional. To be noted: values are per cent of control. The gist of the method:
as §1

The target is the same in assay [8]. Kind of assay: Effect on 5-hydroxytryptamine 1A receptor mediated inhibition of VIP-stimulated cAMP production at dose of 0.05 uM. It is filed as functional. The following applies: values are per cent of control. The gist of the method:
(§2)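 GH4ZD10 cells expressing rat 5-HT1A receptors, detached with EDTA-supplemented Ca/Mg-free EBSS and resuspended in Ham's F10 with 0.01% ascorbic acid and 0.1 mM IBMX. Preincubated 1 h at 37 °C, then 0.8-1.5×10^6 cells/mL incubated 20 min at 37 °C with VIP (39 nM final) plus compounds. Duplicate samples stopped by boiling. cAMP measured in triplicate by protein-binding assay. Results are given as % of the VIP-stimulated response.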

Assay [9] has the same target. Kind of assay: Effect on 5-hydroxytryptamine 1A receptor mediated inhibition of VIP-stimulated cAMP production at dose of 50 uM. The following applies: values are per cent of control. It is filed as functional. The gist of the method:
as §2

Assay [10] shares this target. The following applies: 0.05 uM.
Assay [11] shares this target. The assay can be described thus: Effect on 5-hydroxytryptamine 1A receptor mediated inhibition of VIP-stimulated cAMP production at dose of 1 uM+ 50 uM 5-HT. It is filed as functional. The following applies: values are per cent of control. Summed up:
as §2

Assay [12] has the same target. Kind of assay: Effect on 5-hydroxytryptamine 1A receptor mediated inhibition of VIP-stimulated cAMP production at dose of 1 uM+ 1 uM 5-HT. In kind it is functional. To be noted: values are per cent of control. Summed up: as §2

As to `CCCN(CCC)[C@H]1CCc2c(F)ccc(C(C)=O)c2C1` [listing 1 of 3 here], the response, % of control was found to be 90% in assay [1], 57% in [2], 98% in assay [3] and 97% in assay [4].

A word on the Ki: it is a dissociation constant, usually derived from enzyme kinetics or from competition with a known ligand. A high value points to lower affinity. `CCCN(CCC)[C@H]1CCc2c(F)ccc(-c3cccs3)c2C1` [listing 1 of 2 here]: the Ki in [5] is 32.7 nM.

`CCCN(CCC)[C@H]1CCc2c(F)ccc(C(C)=O)c2C1` [listing 2 of 3 here]: affinity in assay [5] was put at a Ki of 13.6 nM.

As to `CCCN(CCC)[C@H]1CCc2c(F)ccc(C(C)=O)c2C1` [listing 3 of 3 here], affinity in assay [5] was put at a Ki of 13.6 nM.

In [5], `CCCN(CCC)[C@@H]1CCc2cccc(-c3cccs3)c2C1` came in with a Ki of 8.4 nM.

For `CCCN(CCC)[C@@H]1CCc2c(F)ccc(-c3cccs3)c2C1`, the response, % of control in assay [1] stood at 98%; in assay [2] it was 60%; in assay [6] it was 61%; in assay [3], 93%; in assay [4], 79%; in [7], 58%.

`CCCN(CCCCN1C(=O)CC2(CCCC2)CC1=O)[C@H]1CCc2c(F)ccc(O)c2C1`: the response, % of control in assay [8] was found to be 95%; in [3] it was 91%; in [9], 82%; in assay [10] it was 68%. This compound also gave a Ki in [5] of 18.2 nM.

As for `CCCN(CCC)[C@@H]1CCc2c(F)ccc(O)c2C1`, the response, % of control was 86% in assay [1], 57% in [2], 78% in assay [3] and 61% in assay [4].

Consider `CCCN(CCCCN1C(=O)CC2(CCCC2)CC1=O)[C@@H]1CCc2c(F)ccc(OS(=O)(=O)C(F)(F)F)c2C1`, for which the response, % of control in [2] came out at 68%; in assay [8] it was 98%; in assay [3] it was 73%; in [11], 51%. The compound further returned a Ki in [5] of 0.9 nM.

In the case of `CCCN(CCC)[C@@H]1CCc2c(F)cccc2C1` [listing 1 of 2 here], the affinity in assay [5], expressed as Ki, was 136 nM.

On to `CCCN(CCC)[C@@H]1CCc2c(F)cccc2C1` [listing 2 of 2 here], for which the Ki in assay [5] amounted to 136 nM.

In the case of `CCCN(CCC)[C@@H]1CCc2cccc(O)c2C1`, the response, % of control in assay [1] is 53%; in assay [2], 43%; in assay [3] it was 45%; in [4] it was 47%.

As for `CCCN(CCC)[C@H]1CCc2cccc(S(=O)(=O)C(F)(F)F)c2C1`, in assay [5], the inhibition constant Ki amounted to 9.5 nM.

With `CCCN(CCC)[C@H]1CCc2cccc(O)c2C1`, the response, % of control was 74% in assay [1]; 43% in [2]; 61% in assay [3]; 62% in [4]; 47% in assay [12].

For the compound `CCCN(CCC)[C@H]1CCc2c(F)cccc2C1` [listing 1 of 2 here], the inhibitory constant (Ki) in assay [5] was 250 nM.

Take `CCCN(CCC)[C@H]1CCc2cccc(-c3cccs3)c2C1`: the Ki in [5] was 5.5 nM.

For `O=C1CC2(CCCC2)CC(=O)N1CCCCN1CCN(c2ncccn2)CC1`, the response, % of control was 84% in assay [1]; 43% in [2]; 75% in [3]; 73% in assay [4]; 64% in [7].

`CCCN(CCC)[C@H]1CCc2c(F)ccc(OS(=O)(=O)C(F)(F)F)c2C1`: the Ki in assay [5] came to 490 nM.

Take `CCCN(CCC)[C@H]1CCc2c(F)ccc(-c3cccs3)c2C1` [listing 2 of 2 here]: in assay [5], affinity was put at a Ki of 32.7 nM.

`CCCN(CCC)[C@H]1CCc2c(F)cccc2C1` [listing 2 of 2 here] yielded a Ki in [5] of 250 nM.
